As a reminder, the IC50 is the concentration that inhibits the measured activity by half.

Structures are written as SMILES.

For the first assay, the system named is MGC-803. In words: Antitumor activity against human MGC-803 cells assessed as inhibition of cell proliferation incubated for 72 hrs by MTT assay. To be noted: MGC-803, 72 h. The assay is classed as functional, cell-based. (In general: Formazan colour is commonly taken as a measure of viable cells.)
For the molecule `CC(Oc1cc(-c2cnc3cc(-c4cnn(CCN5CCCC5)c4)ccn23)sc1C(N)=O)c1ccccc1C(F)(F)F` (stereo not given), the IC50 turned out to be 8.4 µM.

On to `COC(=O)c1sc(-c2cnc3cc(-c4cnn(CCCN5CCN(C)CC5)c4)ccn23)cc1OC(C)c1ccccc1C(F)(F)F` (stereo not given), for which the IC50 is 3.76 µM.

Consider `COC(=O)c1sc(-c2cnc3cc(-c4cnn(C5CCN(C(=O)OC(C)(C)C)C5)c4)ccn23)cc1OC(C)c1ccccc1C(F)(F)F` (stereo not given), for which the IC50 stood at 20.3 µM.

For the molecule `CC(Oc1cc(-c2cnc3cc(-c4cnn(C)c4)ccn23)sc1C(N)=O)c1ccccc1F` (stereo not given), the IC50 is 3.52 µM.

Consider `CC(Oc1cc(-c2cnc3cc(-c4cnn(CCN(C)C)c4)ccn23)sc1C(N)=O)c1cccc(C(F)(F)F)c1` (stereo not given), for which the IC50 is 6.81 µM.

Regarding `COC(=O)c1sc(-c2cnc3cc(-c4cnn(CCN(C)C)c4)ccn23)cc1OC(C)c1cccc(F)c1` (stereo not given), the IC50 was found to be 1.57 µM.

`CC(Oc1cc(-c2cnc3cc(-c4cnn(CCN5CCCCC5)c4)ccn23)sc1C(N)=O)c1ccccc1C(F)(F)F` (stereo not given): the IC50 came out at 8.68 µM.

For `CC(Oc1cc(-c2cnc3cc(-c4cnn(C)c4)ccn23)sc1C(N)=O)c1ccccc1` (stereo not given), the IC50 stood at 2.98 µM.

`COC(=O)c1sc(-c2cnc3cc(-c4cnn(C)c4)ccn23)cc1OC(C)c1cccc(F)c1` (stereo not given): the IC50 is above 30 µM.

As to `COC(=O)c1sc(-c2cnc3cc(-c4cnn(CCN(C)C)c4)ccn23)cc1OC(C)c1ccccc1F` (stereo not given), the IC50 was 2.47 µM.

In the case of `CC(Oc1cc(-c2cnc3cc(-c4cnn(C)c4)ccn23)sc1C(N)=O)c1cccc(C(F)(F)F)c1` (stereo not given), the IC50 turned out to be 3.48 µM.

For the molecule `CC(Oc1cc(-c2cnc3cc(-c4cnn(C)c4)ccn23)sc1C(N)=O)c1cccc(F)c1` (stereo not given), the IC50 was determined as 16.4 µM.

With `COC(=O)c1sc(-c2cnc3cc(-c4cnn(CCN5CCCC5)c4)ccn23)cc1OC(C)c1ccccc1C(F)(F)F` (stereo not given), the IC50 amounted to 2.05 µM.

`COC(=O)c1sc(-c2cnc3cc(-c4cnn(CCN(C)C)c4)ccn23)cc1OC(C)c1cccc(C(F)(F)F)c1` (stereo not given): the IC50 was found to be 4.71 µM.

On to `CC(Oc1cc(-c2cnc3cc(-c4cnn(CCN(C)C)c4)ccn23)sc1C(N)=O)c1cccc(F)c1` (stereo not given), for which the IC50 is 6.02 µM.

As to `COC(=O)c1sc(-c2cnc3cc(-c4cnn(CC5CN(C(=O)OC(C)(C)C)C5)c4)ccn23)cc1OC(C)c1ccccc1C(F)(F)F` (stereo not given), the IC50 was found to be 19.3 µM.

In the case of `CC(Oc1cc(-c2cnc3cc(-c4cnn(CCN(C)C)c4)ccn23)sc1C(N)=O)c1ccccc1` (stereo not given), the IC50 came out at 1.95 µM.

For `COC(=O)c1sc(-c2cnc3cc(-c4cnn(C5CCN(C(=O)OC(C)(C)C)CC5)c4)ccn23)cc1OC(C)c1ccccc1C(F)(F)F` (stereo not given), the IC50 came to 20.4 µM.

Consider `COC(=O)c1sc(-c2cnc3cc(-c4cnn(CCN5CCOCC5)c4)ccn23)cc1OC(C)c1ccccc1C(F)(F)F` (stereo not given), for which the IC50 was determined as 5.9 µM.

Consider `COC(=O)c1sc(-c2cnc3cc(-c4cnn(C)c4)ccn23)cc1OC(C)c1ccccc1C(F)(F)F` (stereo not given), for which the IC50 was found to be 3.92 µM.

As for `CC(Oc1cc(-c2cnc3cc(-c4cnn(CCCN5CCN(C)CC5)c4)ccn23)sc1C(N)=O)c1ccccc1C(F)(F)F` (stereo not given), the IC50 is 0.054 µM.

On to `COC(=O)c1sc(-c2cnc3cc(-c4cnn(CCN5CCCCC5)c4)ccn23)cc1OC(C)c1ccccc1C(F)(F)F` (stereo not given), for which the IC50 is 7.36 µM.

For `CC(Oc1cc(-c2cnc3cc(-c4cnn(CCN(C)C)c4)ccn23)sc1C(N)=O)c1ccccc1F` (stereo not given), the IC50 stood at 2.91 µM.

Take `COC(=O)c1sc(-c2cnc3cc(-c4cnn(CCN(C)C)c4)ccn23)cc1OC(C)c1ccccc1C(F)(F)F` (stereo not given): the IC50 came out at 0.32 µM.

For `COC(=O)c1sc(-c2cnc3cc(-c4cnn(C)c4)ccn23)cc1OC(C)c1cccc(C(F)(F)F)c1` (stereo not given), the IC50 stood at 17.3 µM.

Regarding `COC(=O)c1sc(-c2cnc3cc(-c4cnn(CCN(C)C)c4)ccn23)cc1OC(C)c1ccccc1` (stereo not given), the IC50 is 1.29 µM.

With `CC(Oc1cc(-c2cnc3cc(-c4cnn(CC5CN(C(=O)OC(C)(C)C)C5)c4)ccn23)sc1C(N)=O)c1ccccc1C(F)(F)F` (stereo not given), the IC50 is 0.038 µM.

As to `CC(Oc1cc(-c2cnc3cc(-c4cnn(C5CCN(C(=O)OC(C)(C)C)C5)c4)ccn23)sc1C(N)=O)c1ccccc1C(F)(F)F` (stereo not given), the IC50 is 0.55 µM.

As for `COC(=O)c1sc(-c2cnc3cc(-c4cnn(C)c4)ccn23)cc1OC(C)c1ccccc1` (stereo not given), the IC50 worked out at 9.18 µM.

For `CN(C)CCn1cc(-c2ccn3c(-c4ccc(C(N)=O)c(OCc5cccc(F)c5)c4)cnc3c2)cn1`, the IC50 came to 0.65 µM.

In the case of `CC(Oc1cc(-c2cnc3cc(-c4cnn(CCN5CCOCC5)c4)ccn23)sc1C(N)=O)c1ccccc1C(F)(F)F` (stereo not given), the IC50 was 0.044 µM.

On to `COC(=O)c1sc(-c2cnc3cc(-c4cnn(C)c4)ccn23)cc1OC(C)c1ccccc1F` (stereo not given), for which the IC50 was 11.1 µM.

On to `CC(Oc1cc(-c2cnc3cc(-c4cnn(C5CCN(C(=O)OC(C)(C)C)CC5)c4)ccn23)sc1C(N)=O)c1ccccc1C(F)(F)F` (stereo not given), for which the IC50 turned out to be 1.81 µM.

Another assay concerns Hep 3B2. In words: Antitumor activity against human Hep3B cells assessed as inhibition of cell proliferation incubated for 72 hrs by MTT assay. It counts as functional, cell-based.
Conditions: not given
An outline of the steps:
(§1)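 Cells were exposed to a range of compound concentrations for 72 h at 37 °C. Proliferation was read by MTT assay, and IC50 values are reported.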
Turning to `CC(Oc1cc(-c2cnc3cc(-c4cnn(CCCN5CCN(C)CC5)c4)ccn23)sc1C(N)=O)c1ccccc1C(F)(F)F` (stereo not given), the IC50 worked out at 1.18 µM.

As to `CC(Oc1cc(-c2cnc3cc(-c4cnn(CC5CN(C(=O)OC(C)(C)C)C5)c4)ccn23)sc1C(N)=O)c1ccccc1C(F)(F)F` (stereo not given), the IC50 was 1.25 µM.

Turning to `CN(C)CCn1cc(-c2ccn3c(-c4ccc(C(N)=O)c(OCc5cccc(F)c5)c4)cnc3c2)cn1`, the IC50 came out at 1.07 µM.

Turning to `CC(Oc1cc(-c2cnc3cc(-c4cnn(CCN5CCOCC5)c4)ccn23)sc1C(N)=O)c1ccccc1C(F)(F)F` (stereo not given), the IC50 stood at 1.25 µM.

The next assay deals with Bel-7402. In words: Antitumor activity against human Bel-7402 cells assessed as inhibition of cell proliferation incubated for 72 hrs by MTT assay. To be noted: Bel-7402, 72 h. The assay is classed as functional, cell-based. The method, boiled down:
as §1
Consider `CC(Oc1cc(-c2cnc3cc(-c4cnn(CCCN5CCN(C)CC5)c4)ccn23)sc1C(N)=O)c1ccccc1C(F)(F)F` (stereo not given), for which the IC50 was 5.99 µM.

As for `CC(Oc1cc(-c2cnc3cc(-c4cnn(CC5CN(C(=O)OC(C)(C)C)C5)c4)ccn23)sc1C(N)=O)c1ccccc1C(F)(F)F` (stereo not given), the IC50 came out at 10.4 µM.

In the case of `CN(C)CCn1cc(-c2ccn3c(-c4ccc(C(N)=O)c(OCc5cccc(F)c5)c4)cnc3c2)cn1`, the IC50 stood at 6.37 µM.

For `CC(Oc1cc(-c2cnc3cc(-c4cnn(CCN5CCOCC5)c4)ccn23)sc1C(N)=O)c1ccccc1C(F)(F)F` (stereo not given), the IC50 is 4.33 µM.

The test system of a further assay is HCT-116. Description: Antitumor activity against human HCT-116 cells assessed as inhibition of cell proliferation incubated for 72 hrs by MTT assay. The assay is classed as functional, cell-based. The conditions noted are these: HCT-116, 72 h. An outline of the steps:
as §1
For `CC(Oc1cc(-c2cnc3cc(-c4cnn(CCCN5CCN(C)CC5)c4)ccn23)sc1C(N)=O)c1ccccc1C(F)(F)F` (stereo not given), the IC50 is 0.46 µM.

Consider `CC(Oc1cc(-c2cnc3cc(-c4cnn(CC5CN(C(=O)OC(C)(C)C)C5)c4)ccn23)sc1C(N)=O)c1ccccc1C(F)(F)F` (stereo not given), for which the IC50 came out at 0.48 µM.

In the case of `CN(C)CCn1cc(-c2ccn3c(-c4ccc(C(N)=O)c(OCc5cccc(F)c5)c4)cnc3c2)cn1`, the IC50 is 0.7 µM.

Turning to `CC(Oc1cc(-c2cnc3cc(-c4cnn(CCN5CCOCC5)c4)ccn23)sc1C(N)=O)c1ccccc1C(F)(F)F` (stereo not given), the IC50 worked out at 0.36 µM.

Values taken from ChEMBL document CHEMBL5244264, “Design, synthesis, and structure activity relationship (SAR) studies of novel imidazo[1,2-a] pyridine derivatives as Nek2 inhibitors” (Bioorg Med Chem, 2020).
